Reference: ChEMBL document CHEMBL4002610, “Design, synthesis and biological activity evaluation of novel 2,6-difluorobenzamide derivatives through FtsZ inhibition” (2017)
≈ marks a conversion by molar mass, not a printed value.

The molecules below were run on Streptococcus pyogenes (assay: Antibacterial activity against penicillin-susceptible Streptococcus pyogenes after 24 hrs by broth microdilution method). Conditions: not given.
Format: functional
Outline: (§1)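 MIC by standard broth microdilution per NCCLS guidance. Strain panel: B. subtilis ATCC9372 and S. aureus ATCC25923 as standard susceptible strains, S. aureus ATCC29213 as […], S. pyogenes PS as penicillin-susceptible, S. pneumoniae ATCC49619 as standard susceptible, alongside Gram-negative strains.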

SMILES	MIC
NC(=O)c1c(F)ccc(O)c1F	> 4100 µg/mL
COc1cc(/C=C/C(=O)CC(=O)/C=C/c2ccc(O)c(OC)c2)ccc1O [CURCUMIN]	> 4100 µg/mL
NC(=O)c1c(F)ccc(OCCCCCn2cnc3cc([N+](=O)[O-])ccc32)c1F	1020 µg/mL (≈ 2530 µM)
NC(=O)c1c(F)ccc(OCCCn2cnc3cc([N+](=O)[O-])ccc32)c1F	512 µg/mL (≈ 1360 µM)
CCC(C)Oc1ccc(F)c(C(N)=O)c1F (configuration not stated)	> 128 µg/mL
NC(=O)c1c(F)ccc(OCCn2cnc3cc([N+](=O)[O-])ccc32)c1F	512 µg/mL (≈ 1410 µM)
NC(=O)c1c(F)ccc(OC2CCCCC2)c1F	> 128 µg/mL
CCOCCC(=O)COc1ccc(F)c(C(N)=O)c1F	> 128 µg/mL

The molecules below were run on Pseudomonas aeruginosa (assay: Antibacterial activity against Pseudomonas aeruginosa ATCC 27853 after 24 hrs by broth microdilution method). Conditions: ATCC 27853, 24 h.
Format: functional
Outline: as §1

SMILES	MIC
NC(=O)c1c(F)ccc(O)c1F	512 µg/mL (≈ 2960 µM)
COc1cc(/C=C/C(=O)CC(=O)/C=C/c2ccc(O)c(OC)c2)ccc1O [CURCUMIN]	4100 µg/mL (≈ 11100 µM)
NC(=O)c1c(F)ccc(OCCCCCn2cnc3cc([N+](=O)[O-])ccc32)c1F	512 µg/mL (≈ 1270 µM)
NC(=O)c1c(F)ccc(OCCCn2cnc3cc([N+](=O)[O-])ccc32)c1F	512 µg/mL (≈ 1360 µM)
CCC(C)Oc1ccc(F)c(C(N)=O)c1F (configuration not stated)	128 µg/mL (≈ 558 µM)
NC(=O)c1c(F)ccc(OCCn2cnc3cc([N+](=O)[O-])ccc32)c1F	512 µg/mL (≈ 1410 µM)
NC(=O)c1c(F)ccc(OC2CCCCC2)c1F	128 µg/mL (≈ 501 µM)
CCOCCC(=O)COc1ccc(F)c(C(N)=O)c1F	128 µg/mL (≈ 446 µM)

The molecules below were run on Streptococcus pneumoniae (assay: Antibacterial activity against Streptococcus pneumoniae ATCC 49619 after 24 hrs by broth microdilution method). Conditions: ATCC 49619, 24 h.
Format: functional
Outline: as §1

SMILES	MIC
NC(=O)c1c(F)ccc(O)c1F	4100 µg/mL (≈ 23700 µM)
COc1cc(/C=C/C(=O)CC(=O)/C=C/c2ccc(O)c(OC)c2)ccc1O [CURCUMIN]	> 4100 µg/mL
NC(=O)c1c(F)ccc(OCCCCCn2cnc3cc([N+](=O)[O-])ccc32)c1F	512 µg/mL (≈ 1270 µM)
NC(=O)c1c(F)ccc(OCCCn2cnc3cc([N+](=O)[O-])ccc32)c1F	512 µg/mL (≈ 1360 µM)
CCC(C)Oc1ccc(F)c(C(N)=O)c1F (configuration not stated)	128 µg/mL (≈ 558 µM)
NC(=O)c1c(F)ccc(OCCn2cnc3cc([N+](=O)[O-])ccc32)c1F	256 µg/mL (≈ 707 µM)
NC(=O)c1c(F)ccc(OC2CCCCC2)c1F	128 µg/mL (≈ 501 µM)
CCOCCC(=O)COc1ccc(F)c(C(N)=O)c1F	128 µg/mL (≈ 446 µM)

Each molecule was assayed on Escherichia coli ATCC 25922 (assay: Inhibition of FtsZ in Escherichia coli ATCC 25922 assessed as decrease in cell division by measuring lowest compound concentration at which bacterial filamentation is observed after 5 hrs by phase-contrast light microscopy). Conditions: not given.
Outline: (§2)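 Cell division inhibition scored by cell morphology under phase-contrast light microscopy. B. subtilis ATCC9372, E. coli ATCC25922 and S. aureus ATCC25923 were exposed to compound. The lowest concentration giving filamentation (B. subtilis, E. coli) or ballooning (S. aureus) was recorded as the cell division inhibitory concentration.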

SMILES	INH
NC(=O)c1c(F)ccc(O)c1F	512 µg/mL
COc1cc(/C=C/C(=O)CC(=O)/C=C/c2ccc(O)c(OC)c2)ccc1O [CURCUMIN]	256 µg/mL
NC(=O)c1c(F)ccc(OCCCCCn2cnc3cc([N+](=O)[O-])ccc32)c1F	256 µg/mL
NC(=O)c1c(F)ccc(OCCCn2cnc3cc([N+](=O)[O-])ccc32)c1F	512 µg/mL
CCC(C)Oc1ccc(F)c(C(N)=O)c1F (configuration not stated)	64 µg/mL
NC(=O)c1c(F)ccc(OCCn2cnc3cc([N+](=O)[O-])ccc32)c1F	128 µg/mL
NC(=O)c1c(F)ccc(OC2CCCCC2)c1F	64 µg/mL
CCOCCC(=O)COc1ccc(F)c(C(N)=O)c1F	64 µg/mL

These molecules were tested against T1, Cell division protein FtsZ (Staphylococcus aureus) (UniProt P0A031) (assay: Inhibition of FtsZ in Staphylococcus aureus ATCC 25923 assessed as decrease in cell division by measuring lowest compound concentration at which bacterial ballooning is observed after 5 hrs by phase-contrast light microscopy). Conditions: not given.
T1 sequence (whole entry): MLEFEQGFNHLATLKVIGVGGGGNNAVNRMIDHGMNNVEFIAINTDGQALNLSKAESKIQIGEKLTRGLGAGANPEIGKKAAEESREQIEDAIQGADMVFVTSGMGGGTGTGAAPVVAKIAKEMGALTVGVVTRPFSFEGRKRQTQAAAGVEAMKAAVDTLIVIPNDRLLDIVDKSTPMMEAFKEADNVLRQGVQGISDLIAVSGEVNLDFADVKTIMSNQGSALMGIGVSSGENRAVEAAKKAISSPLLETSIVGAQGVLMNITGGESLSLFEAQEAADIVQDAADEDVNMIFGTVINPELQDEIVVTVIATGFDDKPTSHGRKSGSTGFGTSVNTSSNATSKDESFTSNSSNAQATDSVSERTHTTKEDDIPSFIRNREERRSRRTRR
Outline: as §2

SMILES	INH
NC(=O)c1c(F)ccc(O)c1F	2050 µg/mL
COc1cc(/C=C/C(=O)CC(=O)/C=C/c2ccc(O)c(OC)c2)ccc1O [CURCUMIN]	1020 µg/mL
NC(=O)c1c(F)ccc(OCCCn2cnc3cc([N+](=O)[O-])ccc32)c1F	1020 µg/mL
CCC(C)Oc1ccc(F)c(C(N)=O)c1F (configuration not stated)	32 µg/mL
NC(=O)c1c(F)ccc(OCCn2cnc3cc([N+](=O)[O-])ccc32)c1F	256 µg/mL
NC(=O)c1c(F)ccc(OC2CCCCC2)c1F	128 µg/mL
CCOCCC(=O)COc1ccc(F)c(C(N)=O)c1F	128 µg/mL

What follows are molecules tested on Escherichia coli (assay: Antibacterial activity against Escherichia coli ATCC 25922 after 24 hrs by broth microdilution method). Conditions: ATCC 25922, 24 h.
Format: functional
Outline: as §1

SMILES	MIC
NC(=O)c1c(F)ccc(O)c1F	512 µg/mL (≈ 2960 µM)
COc1cc(/C=C/C(=O)CC(=O)/C=C/c2ccc(O)c(OC)c2)ccc1O [CURCUMIN]	512 µg/mL (≈ 1390 µM)
NC(=O)c1c(F)ccc(OCCCCCn2cnc3cc([N+](=O)[O-])ccc32)c1F	512 µg/mL (≈ 1270 µM)
NC(=O)c1c(F)ccc(OCCCn2cnc3cc([N+](=O)[O-])ccc32)c1F	1020 µg/mL (≈ 2720 µM)
CCC(C)Oc1ccc(F)c(C(N)=O)c1F (configuration not stated)	128 µg/mL (≈ 558 µM)
NC(=O)c1c(F)ccc(OCCn2cnc3cc([N+](=O)[O-])ccc32)c1F	256 µg/mL (≈ 707 µM)
NC(=O)c1c(F)ccc(OC2CCCCC2)c1F	128 µg/mL (≈ 501 µM)
CCOCCC(=O)COc1ccc(F)c(C(N)=O)c1F	256 µg/mL (≈ 891 µM)

Each molecule was assayed on Staphylococcus aureus (assay: Antibacterial activity against penicillin-resistant Staphylococcus aureus clinical isolate after 24 hrs by broth microdilution method). Conditions: not given.
Format: functional

SMILES	MIC
NC(=O)c1c(F)ccc(O)c1F	1020 µg/mL (≈ 5920 µM)
COc1cc(/C=C/C(=O)CC(=O)/C=C/c2ccc(O)c(OC)c2)ccc1O [CURCUMIN]	4100 µg/mL (≈ 11100 µM)
NC(=O)c1c(F)ccc(OCCCCCn2cnc3cc([N+](=O)[O-])ccc32)c1F	2050 µg/mL (≈ 5060 µM)
NC(=O)c1c(F)ccc(OCCCn2cnc3cc([N+](=O)[O-])ccc32)c1F	1020 µg/mL (≈ 2720 µM)
CCC(C)Oc1ccc(F)c(C(N)=O)c1F (configuration not stated)	128 µg/mL (≈ 558 µM)
NC(=O)c1c(F)ccc(OCCn2cnc3cc([N+](=O)[O-])ccc32)c1F	1020 µg/mL (≈ 2830 µM)
NC(=O)c1c(F)ccc(OC2CCCCC2)c1F	256 µg/mL (≈ 1000 µM)
CCOCCC(=O)COc1ccc(F)c(C(N)=O)c1F	256 µg/mL (≈ 891 µM)

What follows are molecules tested on Staphylococcus aureus (assay: Antibacterial activity against Staphylococcus aureus ATCC 29213 after 24 hrs by broth microdilution method). Conditions: ATCC 29213, 24 h.
Format: functional
Outline: as §1

SMILES	MIC
NC(=O)c1c(F)ccc(O)c1F	512 µg/mL (≈ 2960 µM)
COc1cc(/C=C/C(=O)CC(=O)/C=C/c2ccc(O)c(OC)c2)ccc1O [CURCUMIN]	4100 µg/mL (≈ 11100 µM)
NC(=O)c1c(F)ccc(OCCCCCn2cnc3cc([N+](=O)[O-])ccc32)c1F	1020 µg/mL (≈ 2530 µM)
NC(=O)c1c(F)ccc(OCCCn2cnc3cc([N+](=O)[O-])ccc32)c1F	512 µg/mL (≈ 1360 µM)
CCC(C)Oc1ccc(F)c(C(N)=O)c1F (configuration not stated)	128 µg/mL (≈ 558 µM)
NC(=O)c1c(F)ccc(OCCn2cnc3cc([N+](=O)[O-])ccc32)c1F	512 µg/mL (≈ 1410 µM)
NC(=O)c1c(F)ccc(OC2CCCCC2)c1F	256 µg/mL (≈ 1000 µM)
CCOCCC(=O)COc1ccc(F)c(C(N)=O)c1F	128 µg/mL (≈ 446 µM)

The molecules below were run on Bacillus subtilis (assay: Inhibition of FtsZ in Bacillus subtilis ATCC 9372 assessed as decrease in cell division by measuring lowest compound concentration at which bacterial filamentation is observed after 5 hrs by phase-contrast light microscopy). Conditions: not given.
Outline: as §2

SMILES	INH
NC(=O)c1c(F)ccc(O)c1F	1020 µg/mL
COc1cc(/C=C/C(=O)CC(=O)/C=C/c2ccc(O)c(OC)c2)ccc1O [CURCUMIN]	16 µg/mL
NC(=O)c1c(F)ccc(OCCCCCn2cnc3cc([N+](=O)[O-])ccc32)c1F	32 µg/mL
NC(=O)c1c(F)ccc(OCCCn2cnc3cc([N+](=O)[O-])ccc32)c1F	128 µg/mL
CCC(C)Oc1ccc(F)c(C(N)=O)c1F (configuration not stated)	128 µg/mL
NC(=O)c1c(F)ccc(OCCn2cnc3cc([N+](=O)[O-])ccc32)c1F	32 µg/mL
NC(=O)c1c(F)ccc(OC2CCCCC2)c1F	64 µg/mL
CCOCCC(=O)COc1ccc(F)c(C(N)=O)c1F	32 µg/mL

These molecules were tested on Staphylococcus aureus (assay: Antibacterial activity against Staphylococcus aureus ATCC 25923 after 24 hrs by broth microdilution method). Conditions: ATCC 25923, 24 h.
Format: functional
Outline: as §1

SMILES	MIC
NC(=O)c1c(F)ccc(O)c1F	1020 µg/mL (≈ 5920 µM)
COc1cc(/C=C/C(=O)CC(=O)/C=C/c2ccc(O)c(OC)c2)ccc1O [CURCUMIN]	2050 µg/mL (≈ 5560 µM)
NC(=O)c1c(F)ccc(OCCCCCn2cnc3cc([N+](=O)[O-])ccc32)c1F	512 µg/mL (≈ 1270 µM)
NC(=O)c1c(F)ccc(OCCCn2cnc3cc([N+](=O)[O-])ccc32)c1F	1020 µg/mL (≈ 2720 µM)
CCC(C)Oc1ccc(F)c(C(N)=O)c1F (configuration not stated)	64 µg/mL (≈ 279 µM)
NC(=O)c1c(F)ccc(OCCn2cnc3cc([N+](=O)[O-])ccc32)c1F	256 µg/mL (≈ 707 µM)
NC(=O)c1c(F)ccc(OC2CCCCC2)c1F	128 µg/mL (≈ 501 µM)
CCOCCC(=O)COc1ccc(F)c(C(N)=O)c1F	64 µg/mL (≈ 223 µM)

The molecules below were run on Bacillus subtilis (assay: Antibacterial activity against Bacillus subtilis ATCC 9372 after 24 hrs by broth microdilution method). Conditions: ATCC 9372, 24 h.
Format: functional
Outline: as §1

SMILES	MIC
NC(=O)c1c(F)ccc(O)c1F	1020 µg/mL (≈ 5920 µM)
COc1cc(/C=C/C(=O)CC(=O)/C=C/c2ccc(O)c(OC)c2)ccc1O [CURCUMIN]	32 µg/mL (≈ 86.9 µM)
NC(=O)c1c(F)ccc(OCCCCCn2cnc3cc([N+](=O)[O-])ccc32)c1F	512 µg/mL (≈ 1270 µM)
NC(=O)c1c(F)ccc(OCCCn2cnc3cc([N+](=O)[O-])ccc32)c1F	256 µg/mL (≈ 680 µM)
CCC(C)Oc1ccc(F)c(C(N)=O)c1F (configuration not stated)	128 µg/mL (≈ 558 µM)
NC(=O)c1c(F)ccc(OCCn2cnc3cc([N+](=O)[O-])ccc32)c1F	64 µg/mL (≈ 177 µM)
NC(=O)c1c(F)ccc(OC2CCCCC2)c1F	64 µg/mL (≈ 251 µM)
CCOCCC(=O)COc1ccc(F)c(C(N)=O)c1F	64 µg/mL (≈ 223 µM)
